In brackets after ≈: the same amount, converted by molar mass.
Legend:
Cavia porcellus [1] = species: Cavia porcellus; assay: Compound was evaluated for the inhibitory activity against slow reacting substance of anaphylaxis (SRS-A) of guinea pig ileum; assay type: functional, organism-based
Outline: (§1)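 Guinea pig ileum strip in Tyrode's solution at 37 °C, aerated with 95% O2-5% CO2. SRS-A came from rat peritoneal shock fluid after passive peritoneal anaphylaxis, and its specificity was checked against atropine (5 × 10^-7 M) and mepyramine (10^-6 M). The SRS-A dose was set to give ca. 60% of maximal contraction. Antagonist was added 2 min before challenge; percent inhibition was read, and IC50 was interpolated from dose-response curves.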

Cavia porcellus [2] = assay: Compound was evaluated in vivo for collapse time in guinea pig anaphylaxis model at dose 5 mg/kg; assay type: functional
Outline: (§2)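 Guinea pigs were sensitized with 10% ovalbumin (1 mL s.c. plus 1 mL i.p.), and about 4 weeks later received the antagonist orally. They were then exposed to aerosolized ovalbumin, with collapse time as the endpoint and no collapse within 6 min taken as maximal protection. Groups (4–15 animals) were compared with controls by one-way ANOVA and Dunnett's test after Bartlett's test.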

Cavia porcellus [3] = species: Cavia porcellus; assay: Compound was evaluated for the inhibitory activity against Acetylcholine in guinea pig ileum; assay type: functional; parameters: concentration or dose not given beside the values
Cavia porcellus [4] = species: Cavia porcellus; assay: Compound was evaluated for the inhibitory activity against Serotonin in guinea pig ileum; assay type: functional
Cavia porcellus [5] = species: Cavia porcellus; assay: Compound was evaluated for the inhibitory activity against Histamine in guinea pig ileum; assay type: functional; parameters: concentration or dose not given beside the values
Cavia porcellus [6] = assay: Compound was evaluated in vivo for collapse time in guinea pig anaphylaxis model at dose 10 mg/kg; assay type: functional; outline: as §2
Cavia porcellus [7] = species: Cavia porcellus; assay: Compound was evaluated for the inhibitory activity against slow reacting substance of anaphylaxis (SRS-A) of guinea pig ileum;NA denotes not active; assay type: functional, organism-based; outline: as §1
Cavia porcellus [8] = species: Cavia porcellus; assay: Compound was evaluated for the inhibitory activity against slow reacting substance of anaphylaxis (SRS-A) of guinea pig ileum;NA means not active; assay type: functional, organism-based
Outline: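 Guinea pig ileum strip in Tyrode's solution at 37 °C, aerated with 95% O2-5% CO2. SRS-A came from rat peritoneal shock fluid after passive peritoneal anaphylaxis, dosed to give ca. 60% of maximal contraction. Atropine (5 × 10^-7 M) and mepyramine (10^-6 M) checks were run. Antagonist was added 2 min before SRS-A challenge, and percent inhibition recorded. IC50 was interpolated from two or at least three dose-response curves.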

Row | IC50 (Cavia porcellus [8]) | SMILES | IC50 (Cavia porcellus [1]) | Collapse time (Cavia porcellus [2]) | Inhibition (Cavia porcellus [3]) | Inhibition (Cavia porcellus [4]) | Inhibition (Cavia porcellus [5]) | Collapse time (Cavia porcellus [6]) | IC50 (Cavia porcellus [7])
1 |  | C=C(C)[C@H]1Cc2c(ccc3c2OC2COc4cc(OC)c(OC)cc4C2/C3=N/OC(C)=O)O1 (stereo not given in full) | 0.4 µg/mL (≈ 0.886 µM) |  |  |  |  |  | 
2 |  | C=C(C)[C@H]1Cc2c(ccc3c2O[C@@H]2COc4cc(OC)c(OC)cc4[C@@H]2C3=O)O1 [ROTENONE] | 0.0155 µg/mL (≈ 0.0393 µM) | 288 s | 15% | 92% | 38% |  | 
3 |  | C=C(C)[C@H]1Cc2c(ccc3c(=O)c4c(oc23)COc2cc(OC)c(OC)cc2-4)O1 [DEHYDROROTENONE] |  | 216 s | 0% |  | 0% | 248 s | Not Active
4 |  | COc1cc2c(cc1OC)[C@@H]1C(=O)c3ccc4c(c3O[C@@H]1CO2)C[C@H](C(C)C)O4 | 0.0238 µg/mL (≈ 0.06 µM) |  | 25% | 60% | 29% |  | 
5 |  | C=C(C)[C@H]1Cc2c(ccc3c2O[C@H]2COc4cc(OC)c(OC)cc4[C@H]2C3=O)O1 | 0.0247 µg/mL (≈ 0.0626 µM) |  | 11% | 87% | 28% | 240 s | 
6 |  | CCCc1c(OCC(O)COc2ccc3c(=O)cc(C(=O)[O-])oc3c2CCC)ccc(C(C)=O)c1O.[Na+] (stereo not given) [FPL-55712 SODIUM SALT] | 0.042 µg/mL |  | 0% | 0% | 0% | 253 s | 
7 |  | COc1cc2c(cc1OC)[C@@H]1C(=O)c3ccc4oc(C(C)C)cc4c3O[C@@H]1CO2 [ISOROTENONE] | 0.062 µg/mL (≈ 0.157 µM) |  | 28% |  | 30% | 211 s | 
8 | Not Active | C=C(C)[C@H]1Cc2c(ccc(C(=O)Cc3cc(OC)c(OC)cc3OCC(=O)O)c2O)O1 |  |  | 0% |  | 0% | 167 s | 
9 |  | COc1cc2c(cc1OC)[C@]1(O)C(=O)c3ccc4c(c3O[C@@H]1CO2)C=CC(C)(C)O4 [TEPHROSIN] | 0.2 µg/mL (≈ 0.487 µM) |  |  |  |  |  | 
10 | Not Active | C=C(C)[C@H]1Cc2c(ccc3c2OC2COc4cc(OC)c(OC)cc4C2(OC(C)=O)C3=O)O1 (stereo not given in full) [ACETYLROTENOLENE] |  |  | 0% |  | 0% |  | 
11 |  | C=C(C)[C@H]1Cc2c(ccc3c2OC2COc4cc(OC)c(OC)cc4C2/C3=N/OC(=O)OCC)O1 (stereo not given in full) [O-CARBETHOXY ROTENONE OXIME] | 0.4 µg/mL (≈ 0.831 µM) |  |  |  |  |  | 
12 |  | C=C(C)[C@H]1Cc2c(ccc3c2OC2COc4cc(OC)c(OC)cc4C2/C3=N/O)O1 (stereo not given in full) | 0.4 µg/mL (≈ 0.977 µM) |  |  |  |  | 248 s | 
